Runt-SMMHC FRET – blocks binding of human RUNX1 Runt domain to CBFb-SMMHC. Q01196+Q13951. Cerulean-Runt/Venus-CBFb-SMMHC FRET ratio 530/480, 1 h. inhibition, % at 20 µM. hit rate 0.74% among 220,000;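 active = mean inhibition across duplicate retests at 20 µM reaching about 50%, limit read from the data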;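 also: 0% = DMSO wells and 100% = wells with excess untagged CBFb-SMMHC; inhibitors lower the FRET ratio by blocking Runt binding to CBFb-SMMHC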
Wee1 stabilizer – human Wee1 degradation inhibition, primary screen; hit rate 1.2% among 220,000; reporter increase, % at 5 µM; HeLa Luc-Wee1K328M stability, luciferase luminescence; 100% = proteasome inhibitor MG132 effect; AID 1321; P30291;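 active = activation above the mean of all tested compounds plus 3 SD, set per screening run, cut at about 8.8% in these data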;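 also: cells exposed to compound for 20 h before luminescence read; 0% = DMSO alone and 100% = MG132 at 30 µM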
RanGTP-Imp inh – inhibitors of RanGTP-importin-beta interaction, primary screen, biochemical, FRET, CFP-Ran, YFP-importin-beta, homogeneous; cell-free CFP-Ran/YFP-importin-beta FRET ratio; inhibition, % (no concentration beside the values); hit rate 1.1% among 300,000; AID 2216;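 active = more than half of the replicate wells show a fall in the fluorescence ratio signal beyond about 16%, limit read from the data, passing the limit was not always enough; inconclusive = exactly half of the replicate wells pass the set limit; inactive = fewer than half of replicates pass the limit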;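 also: 0% = DMSO wells and 100% = Ran loaded with GDP instead of GTP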
AI-2 QS modul – modulators of Vibrio harveyi AI-2 quorum sensing system; AID 2094; activity change, % at 7.5 µM; Vibrio harveyi JMH597 AI-2 luminescence/OD600 ratio, 9 h; stronger effect = lower value; strain lacks LuxN and CqsS sensors; 0 = neutral-control median; hit rate 0.4% among 300,000; in the data active = activity change below about -75%, passing the limit was not always enough; inconclusive = no clear call, values can overlap the other calls;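 also: luminescence divided by OD600 gain over 9 h not by final OD600 alone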
KLK7 zymogen act – proKLK7 (human) activation, primary screen | hit rate 0.9% among 370,000 | AID 652039 | activation, % at 7 µM | purified proKLK7, EDANS-DABCYL substrate fluorescence; 100% is mature enzyme control, 0% vehicle | P49862;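 active = activation above the mean of all tested compounds plus 3 SD, computed per campaign excluding outliers beyond control limits, cut at about 13% in these data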
Target sequence (P49862 whole entry, looked up): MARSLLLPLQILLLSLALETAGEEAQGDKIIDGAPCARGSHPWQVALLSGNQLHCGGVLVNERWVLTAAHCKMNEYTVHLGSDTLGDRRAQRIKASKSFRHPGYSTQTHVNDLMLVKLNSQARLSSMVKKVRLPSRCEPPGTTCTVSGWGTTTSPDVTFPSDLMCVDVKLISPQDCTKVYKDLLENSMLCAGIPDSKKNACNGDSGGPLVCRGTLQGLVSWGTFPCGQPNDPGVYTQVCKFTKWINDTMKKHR
Runt-CBFb FRET – blocks binding of human RUNX1 Runt domain to CBFb. Q01196+Q13951. Cerulean-Runt/Venus-CBFb FRET ratio 530/480, 1 h. inhibition, % at 20 µM. hit rate 0.46% among 220,000. AID 1496;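 active = inhibition over about 50% at 20 µM in the single-dose screen, limit read from the data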;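 also: 0% = DMSO wells and 100% = excess unlabeled CBFb competitor control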
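test system = Cerulean-tagged RUNX1 Runt domain (FRET donor) fusion protein | reagent = Venus-CBFb binding partner, 100 nM | incubation = protein complex preformed 1 h, compound exposure 1 h, room temperature, dark | detection = FRET fluorescence | read-out basis = loss of energy transfer signal | controls = 5 µM unlabeled CBFb as full-inhibition high control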
Wee1 degr conf – human Wee1 degradation inhibition, confirmation; shares compounds with Wee1 stabilizer; HeLa Luc-Wee1K328M degradation, luminescence; vehicle 0%, proteasome-blocked wells 100%; activation, % at 5 µM; hit rate 4% among 1,100; AID 1410; in the data active = activation above about 8.9%
An asterisk follows results filed as active; ? = inconclusive; · = no result shown. Shown are actives, neighbours in structure and some others; about 2.9% of the full set was active somewhere.

SMILES	Runt-SMMHC FRET	Wee1 stabilizer	RanGTP-Imp inh	AI-2 QS modul	KLK7 zymogen act	Runt-CBFb FRET	Wee1 degr conf
Cc1[nH]nc2c1C1(CCN(Cc3ccccc3)CC1)C(C#N)=C(N)O2	36	2	?	22	1	8	·
CCCc1cc(=O)n2[nH]c(-c3ccc(C)cc3)cc2n1	0	13*	-4	5	-1	1	5
COCCCNC(=S)NCCNc1nc2cc(C)cc(C)c2cc1C#N	45	1	0	10	3	34	·
COC(=O)/C=C/c1ccc(OC(=O)OC)c(OC(=O)OC)c1	-16	12*	4	9	0	-1	1
Cc1cc(NC(=O)c2cc3cccc([N+](=O)[O-])c3[nH]2)ccc1F	-6	17*	1	28	0	-1	·
COc1ccc(OC)c(-n2c(N)c(C(=O)NCC3CCCO3)c3nc4ccccc4nc32)c1 (configuration not stated)	34	0	11	11	-125	15	·
COc1ccc(Cl)c2c1[nH]c1nc(SCc3cccnc3)nnc12	-22	13*	8	36	0	-6	-1
Cc1ccc2c(c1)c1ccc3c(c1n2C)C(=O)C=CC3=O	32	-2	·	·	0	55*	·
COc1ccc(COCC(O)CN2CCN(S(=O)(=O)c3ccc(C(C)C)cc3)CC2)cc1 (configuration not stated)	·	·	·	·	1	·	·
CC(C)c1[nH]nc2c1C(c1ccc(F)cc1)N(Cc1ccccc1)C2=O (configuration not stated)	·	·	·	·	0	·	·
COc1ccc(OC)c(NC(=O)c2cccc(NC(=O)c3ccccc3C(=O)O)c2)c1	·	·	2	7	0	·	·
CC(C)N(c1ccccc1)c1ccc(NC(=O)COC(=O)CCN2C(=O)c3cccc([N+](=O)[O-])c3C2=O)cc1	-2	20*	-1	18	1	-3	-1
O=[N+]([O-])c1cccc(-c2nc(NCc3ccccc3)c3ccccc3n2)c1	-2	0	?	20	0	2	·
CC1CCCCN1C(=O)CSc1nnc(-c2c[nH]c3ccccc23)o1 (configuration not stated)	-1	13*	3	3	0	-2	1
O=C(CCC(=O)Nc1nnc(C2CCCCC2)s1)NCC1CCCO1 (configuration not stated)	4	16*	1	10	0	4	2
O=C(CSc1nnc(-c2ccc(O)cc2)o1)NNC(=O)c1ccncc1	·	·	5	35	-1	·	·
CCOC(=O)N1CCC2(CC1)CC(=O)c1cc(O)ccc1O2	1	-1	-2	26	2	-2	·
CCCCNc1nc(N)nc(-c2cc(Cl)ccc2O)n1	-3	14*	7	3	1	-5	2
Cc1ccc(Cl)cc1-n1c(=O)cc(N2CCN(C(=O)c3ccco3)CC2)[nH]c1=O	2	14*	32*	11	0	-1	-1
O=C(Nc1ccccc1)C1=C[C@H](c2ccc(Br)cc2)C[C@H](OCc2ccc(CO)cc2)O1	-1	11*	2	12	1	0	5
O=S(=O)(c1ccc(N2CCC(c3ccc(Cl)cc3)=N2)cc1)N(CCO)CCO	108*	11*	?	9	-374	48	0
CCOC(=O)c1c(C)n(C)c2cc(-c3ccc(F)cc3)c(O)cc12	0	2	-1	12	-1	4	·
CC(C)NC(=S)N=Nc1c(O)[nH]c2ccc(C(C)C)cc12	-4	15*	-4	30	0	-2	0
CC1=NCCN1CCNC(=O)Nc1ccc(C(C)(C)C)cc1	2	15*	1	18	0	-2	0
CCOC(=O)C(Cc1ccccc1)NC(=O)Cn1nnc(-c2ccc(SC)cc2)n1 (configuration not stated)	-2	13*	?	11	0	-1	4
COc1cccc(C2=NOC(C(=O)N3CCc4ccccc4C3)C2)c1 (configuration not stated)	-2	1	23*	-22	0	·	·
CCCC[C@H](C(=O)N(CC)c1ccccc1)[C@@H](O)c1ccc(Cl)cc1	·	·	·	·	1	·	·

Assay outcomes (PubChem BioAssay)
